# Reference: ChEMBL document CHEMBL4689842, “EUbOPEN Chemogenomics Library wave 1” (2021)
# Tested on: Fibroblast
# Test: Multiplex assay against human fibroblast
# Format: toxicity, cell-based
# In short: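 Four dyes were applied at seeding to live cells: Hoechst33342, BioTracker Green Microtubule Cytoskeleton Dye, MitoTracker Red and Annexin V Alexa Fluor 680. Imaging after compound addition used a CQ1 microscope at 37°C and 5% CO2. CellPathfinder machine-learning gating then sorted cells into Hoechst high-intensity objects or normal cells, normal cells into healthy, pyknosed or fragmented nuclei, and pyknosed cells into mitotic or apoptotic, with tubulin, mitochondrial-mass and membrane-permeability phenotypes given as per cents of healthy-nucleus cells.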
# [1] = 12 h, 1 µM, compound concentration 1 uM, replicate 1
# [2] = 12 h, 1 µM, compound concentration 1 uM, replicate 2
# [3] = 12 h, 10 µM, compound concentration 10 uM, replicate 1
# [4] = 12 h, 10 µM, compound concentration 10 uM, replicate 2
# [5] = 24 h, 1 µM, compound concentration 1 uM, replicate 1
# [6] = 24 h, 1 µM, compound concentration 1 uM, replicate 2
# [7] = 24 h, 10 µM, compound concentration 10 uM, replicate 1
# [8] = 24 h, 10 µM, compound concentration 10 uM, replicate 2
# [9] = 48 h, 1 µM, compound concentration 1 uM, replicate 1
# [10] = 48 h, 1 µM, compound concentration 1 uM, replicate 2
# [11] = 48 h, 10 µM, compound concentration 10 uM, replicate 1
# [12] = 48 h, 10 µM, compound concentration 10 uM, replicate 2
smiles,measurement,setting,value
O=C(O)c1ccc2cc(-c3ccc(O)c(C45CC6CC(CC(C6)C4)C5)c3)ccc2c1 [O-DEMETHYLATED ADAPALENE],Population Apoptotic (%),[1],57%
same,Population Fragmented Nuclei (%),[1],36%
same,Population Healthy Nuclei (%),[1],20%
same,Population Hoechst High Intensity Objects (%),[1],18%
same,Population Membrane Permeable-Phenotype (%),[1],31%
same,Population Mitochondria Different-Phenotype (%),[1],21%
same,Population Mitotic Cells (%),[1],42%
same,Population Normal (%),[1],81%
same,Population Pyknosed Nuclei (%),[1],43%
same,Population Tubulin-Different-Phenotype (%),[1],60%
same,Total Cell Count,[1],249
same,Population Apoptotic (%),[2],100%
same,Population Fragmented Nuclei (%),[2],8%
same,Population Healthy Nuclei (%),[2],87%
same,Population Hoechst High Intensity Objects (%),[2],9%
same,Population Membrane Permeable-Phenotype (%),[2],6%
same,Population Mitochondria Different-Phenotype (%),[2],16%
same,Population Mitotic Cells (%),[2],0%
same,Population Normal (%),[2],90%
same,Population Pyknosed Nuclei (%),[2],3%
same,Population Tubulin-Different-Phenotype (%),[2],16%
same,Total Cell Count,[2],62
same,Population Apoptotic (%),[3],72%
same,Population Fragmented Nuclei (%),[3],32%
same,Population Healthy Nuclei (%),[3],37%
same,Population Hoechst High Intensity Objects (%),[3],16%
same,Population Membrane Permeable-Phenotype (%),[3],44%
same,Population Mitochondria Different-Phenotype (%),[3],0%
same,Population Mitotic Cells (%),[3],27%
same,Population Normal (%),[3],83%
same,Population Pyknosed Nuclei (%),[3],30%
same,Population Tubulin-Different-Phenotype (%),[3],33%
same,Total Cell Count,[3],115
same,Population Apoptotic (%),[4],100%
same,Population Fragmented Nuclei (%),[4],11%
same,Population Healthy Nuclei (%),[4],87%
same,Population Hoechst High Intensity Objects (%),[4],2%
same,Population Membrane Permeable-Phenotype (%),[4],1%
same,Population Mitochondria Different-Phenotype (%),[4],16%
same,Population Mitotic Cells (%),[4],0%
same,Population Normal (%),[4],97%
same,Population Pyknosed Nuclei (%),[4],1%
same,Population Tubulin-Different-Phenotype (%),[4],25%
same,Total Cell Count,[4],83
same,Population Apoptotic (%),[5],53%
same,Population Fragmented Nuclei (%),[5],35%
same,Population Healthy Nuclei (%),[5],20%
same,Population Hoechst High Intensity Objects (%),[5],23%
same,Population Membrane Permeable-Phenotype (%),[5],29%
same,Population Mitochondria Different-Phenotype (%),[5],18%
same,Population Mitotic Cells (%),[5],46%
same,Population Normal (%),[5],76%
same,Population Pyknosed Nuclei (%),[5],43%
same,Population Tubulin-Different-Phenotype (%),[5],45%
same,Total Cell Count,[5],236
same,Population Apoptotic (%),[6],100%
same,Population Fragmented Nuclei (%),[6],7%
same,Population Healthy Nuclei (%),[6],89%
same,Population Hoechst High Intensity Objects (%),[6],6%
same,Population Membrane Permeable-Phenotype (%),[6],6%
same,Population Mitochondria Different-Phenotype (%),[6],30%
same,Population Mitotic Cells (%),[6],0%
same,Population Normal (%),[6],93%
same,Population Pyknosed Nuclei (%),[6],3%
same,Population Tubulin-Different-Phenotype (%),[6],18%
same,Total Cell Count,[6],60
same,Population Apoptotic (%),[7],57%
same,Population Fragmented Nuclei (%),[7],28%
same,Population Healthy Nuclei (%),[7],42%
same,Population Hoechst High Intensity Objects (%),[7],21%
same,Population Membrane Permeable-Phenotype (%),[7],55%
same,Population Mitochondria Different-Phenotype (%),[7],0%
same,Population Mitotic Cells (%),[7],42%
same,Population Normal (%),[7],78%
same,Population Pyknosed Nuclei (%),[7],29%
same,Population Tubulin-Different-Phenotype (%),[7],44%
same,Total Cell Count,[7],113
same,Population Apoptotic (%),[8],0%
same,Population Fragmented Nuclei (%),[8],14%
same,Population Healthy Nuclei (%),[8],81%
same,Population Hoechst High Intensity Objects (%),[8],7%
same,Population Membrane Permeable-Phenotype (%),[8],7%
same,Population Mitochondria Different-Phenotype (%),[8],26%
same,Population Mitotic Cells (%),[8],100%
same,Population Normal (%),[8],92%
same,Population Pyknosed Nuclei (%),[8],3%
same,Population Tubulin-Different-Phenotype (%),[8],28%
same,Total Cell Count,[8],83
same,Population Apoptotic (%),[9],78%
same,Population Fragmented Nuclei (%),[9],61%
same,Population Healthy Nuclei (%),[9],26%
same,Population Hoechst High Intensity Objects (%),[9],43%
same,Population Membrane Permeable-Phenotype (%),[9],2%
same,Population Mitochondria Different-Phenotype (%),[9],15%
same,Population Mitotic Cells (%),[9],21%
same,Population Normal (%),[9],56%
same,Population Pyknosed Nuclei (%),[9],12%
same,Population Tubulin-Different-Phenotype (%),[9],5%
same,Total Cell Count,[9],267
same,Population Apoptotic (%),[10],71%
same,Population Fragmented Nuclei (%),[10],18%
same,Population Healthy Nuclei (%),[10],71%
same,Population Hoechst High Intensity Objects (%),[10],14%
same,Population Membrane Permeable-Phenotype (%),[10],11%
same,Population Mitochondria Different-Phenotype (%),[10],1%
same,Population Mitotic Cells (%),[10],28%
same,Population Normal (%),[10],85%
same,Population Pyknosed Nuclei (%),[10],9%
same,Population Tubulin-Different-Phenotype (%),[10],28%
same,Total Cell Count,[10],87
same,Population Apoptotic (%),[11],85%
same,Population Fragmented Nuclei (%),[11],52%
same,Population Healthy Nuclei (%),[11],40%
same,Population Hoechst High Intensity Objects (%),[11],20%
same,Population Membrane Permeable-Phenotype (%),[11],35%
same,Population Mitochondria Different-Phenotype (%),[11],0%
same,Population Mitotic Cells (%),[11],14%
same,Population Normal (%),[11],79%
same,Population Pyknosed Nuclei (%),[11],7%
same,Population Tubulin-Different-Phenotype (%),[11],35%
same,Total Cell Count,[11],116
same,Population Apoptotic (%),[12],66%
same,Population Fragmented Nuclei (%),[12],37%
same,Population Healthy Nuclei (%),[12],58%
same,Population Hoechst High Intensity Objects (%),[12],14%
same,Population Membrane Permeable-Phenotype (%),[12],24%
same,Population Mitochondria Different-Phenotype (%),[12],4%
same,Population Mitotic Cells (%),[12],33%
same,Population Normal (%),[12],85%
same,Population Pyknosed Nuclei (%),[12],3%
same,Population Tubulin-Different-Phenotype (%),[12],46%
same,Total Cell Count,[12],99
